Test [1] addresses T1, Ornithine decarboxylase (Rattus norvegicus) (UniProt P09057).
T1 sequence (whole entry): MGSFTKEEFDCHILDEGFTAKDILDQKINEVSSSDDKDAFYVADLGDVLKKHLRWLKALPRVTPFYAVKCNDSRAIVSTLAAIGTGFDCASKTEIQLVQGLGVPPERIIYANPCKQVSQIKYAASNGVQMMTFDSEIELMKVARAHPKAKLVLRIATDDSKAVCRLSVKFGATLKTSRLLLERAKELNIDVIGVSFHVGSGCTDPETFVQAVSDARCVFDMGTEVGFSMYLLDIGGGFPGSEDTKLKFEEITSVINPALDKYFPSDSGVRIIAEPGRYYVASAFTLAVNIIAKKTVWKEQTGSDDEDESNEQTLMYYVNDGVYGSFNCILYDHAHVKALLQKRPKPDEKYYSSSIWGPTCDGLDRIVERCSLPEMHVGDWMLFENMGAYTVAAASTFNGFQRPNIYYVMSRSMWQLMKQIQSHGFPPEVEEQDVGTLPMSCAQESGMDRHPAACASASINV
Put plainly: The compound was tested for the inhibitory activity against L-orinithine carboxylase in rat thymus. dose 200 mg/kg, ip). It is filed as functional, organism-based. More on the design: dose 200 mg/kg; scale not given: the % may be the effect or the level left. The following applies: at 200 mg/kg. A digest of the protocol:
(§1)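 Male Sprague–Dawley rats (200–220 g), fed ad libitum, 12 h light/dark. Single ip dose in 0.9% saline; saline-injected controls. Killed by decapitation 5 h later at a fixed time of day. Ventral prostate, testis and thymus homogenized; ODC activity measured as CO2 release and expressed as % of control. Mean ± SEM of five animals; Student's t test.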

Test [2] deals with T1, Ornithine decarboxylase (Rattus norvegicus). Put plainly: The compound was tested for the inhibitory activity against L-orinithine carboxylase inventral prostate of the rat at dose 100 mg/kg, ip). It is filed as functional, organism-based. The following applies: Prostate gland. Set-up: dose 100 mg/kg; scale not given: the % may be the effect or the level left. The essentials: as §1

The target is the same in test [3]. Kind of test: Effect on the time of half-inactivation of ornithine decarboxylase in the presence of 10 uM concentration + 1 mM L-ornithine. It is filed as functional. A digest of the protocol:
(§2)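 Rat liver ODC from thioacetamide-treated rats (150 mg/kg, 18 h before sacrifice), purified about tenfold by acid treatment at pH 4.6. Enzyme preincubated at 37 °C in 30 mM sodium phosphate pH 7.1 with 5 mM dithiothreitol, 0.1 mM pyridoxal phosphate, inhibitor and 1 mM effector where listed. Half-inactivation time derived from pseudo-first-order loss.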

Test [4] has the same target. Put plainly: Effect on the time of half-inactivation of ornithine decarboxylase in the presence of 10 uM concentration + 1 mM L-2-methylornithine. It is filed as functional. The essentials:
as §2

Test [5] shares this target. Put plainly: The compound was tested for the inhibitory activity against L-orinithine carboxylase in ventral prostate of the rat at dose 12.5 mg/kg, ip). The test is classed as functional, organism-based. The following applies: Prostate gland. Set-up: dose 12.5 mg/kg; scale not given: the % may be the effect or the level left. The essentials: as §1
Test [6] has the same target. Put plainly: The compound was tested for the inhibitory activity against L-orinithine carboxylase in ventral prostate of the rat at dose 25 mg/kg, ip). More on the design: dose 25 mg/kg; scale not given: the % may be the effect or the level left. The following applies: Prostate gland. It is filed as functional, organism-based. A digest of the protocol:
as §1

For test [7] the target is unchanged. Put plainly: The compound was tested for the inhibitory activity against L-orinithine carboxylase in ventral prostate of the rat dose 200 mg/kg, ip). More on the design: dose 200 mg/kg; scale not given: the % may be the effect or the level left. It is filed as functional, organism-based. The following applies: Prostate gland; at 200 mg/kg. A digest of the protocol:
as §1

Test [8] has the same target. Kind of test: The compound was tested for the inhibitory activity against L-orinithine carboxylase in ventral prostate of the rat at dose 50 mg/kg, ip). The test is classed as functional, organism-based. More on the design: dose 50 mg/kg; scale not given: the % may be the effect or the level left. The following applies: Prostate gland. A digest of the protocol:
as §1

Test [9] has the same target. Put plainly: Effect on the time of half-inactivation of ornithine decarboxylase at 10 uM concentration. The test is classed as functional. The essentials: as §2
The target is the same in test [10]. Put plainly: Effect on the time of half-inactivation of ornithine decarboxylase in the presence of 10 uM concentration + 1 mM D-2-methylornithine. The test is classed as functional. A digest of the protocol:
as §2

Test [11] shares this target. Put plainly: The compound was tested for the inhibitory activity against L-orinithine carboxylase in rat testis. dose 200 mg/kg, ip). It is filed as functional, organism-based. More on the design: dose 200 mg/kg; scale not given: the % may be the effect or the level left. The following applies: at 200 mg/kg. The essentials: as §1

Take `C#CC(N)(CCCN)C(=O)O` (stereo unspecified): the Control was 54% in test [1]; 19% in test [2]; 59% in test [5]; 56% in [6]; 18% in test [7]; 40% in test [8]. Also, in [11], the Control came out at 80%. Moreover, the Time of half inactivation came out at 81 min in test [3], 270 min in [4], 18 min in [9] and 26 min in test [10].
